Assay [1] concerns the target T1, Sterol O-acyltransferase 1 (Rattus norvegicus, UniProt O70536).
T1 sequence (O70536 whole entry): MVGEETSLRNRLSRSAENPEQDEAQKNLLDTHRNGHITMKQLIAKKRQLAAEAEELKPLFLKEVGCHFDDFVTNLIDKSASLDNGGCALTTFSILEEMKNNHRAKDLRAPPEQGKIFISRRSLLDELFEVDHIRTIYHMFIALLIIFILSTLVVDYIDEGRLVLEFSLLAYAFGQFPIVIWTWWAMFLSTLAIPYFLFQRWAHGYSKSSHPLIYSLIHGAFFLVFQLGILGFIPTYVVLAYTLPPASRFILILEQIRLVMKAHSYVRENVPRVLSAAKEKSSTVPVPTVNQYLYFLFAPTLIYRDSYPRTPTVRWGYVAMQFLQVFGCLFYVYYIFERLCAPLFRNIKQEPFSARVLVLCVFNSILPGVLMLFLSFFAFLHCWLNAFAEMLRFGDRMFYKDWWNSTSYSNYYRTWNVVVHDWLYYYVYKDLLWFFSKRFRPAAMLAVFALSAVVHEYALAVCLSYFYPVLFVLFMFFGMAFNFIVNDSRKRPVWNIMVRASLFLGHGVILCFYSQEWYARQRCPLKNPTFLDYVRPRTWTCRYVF
As to the kind of experiment: In vitro inhibitory concentration against acyl coenzyme A:cholesterol acyltransferase derived from rat adrenals. In short, it runs like this:
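Rat adrenal homogenate in 0.2 M KH2PO4 buffer pH 7.4, 1000g supernatant (microsomal fraction) as enzyme; preincubated with BSA and test compound at graded concentrations, 37 °C 10 min, then [14C]oleoyl-CoA 0.4 µCi, 37 °C 30 min. Lipids extracted, cholesteryl ester isolated by TLC and counted. Triplicate tubes per concentration; IC50 by linear regression of means.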

Assay [2] addresses T2, Sterol O-acyltransferase 1 (Rattus norvegicus) (UniProt O70536).
T2 sequence (whole entry): T1 sequence (O70536 whole entry)
As to the kind of experiment: In vitro percentage inhibition against acyl coenzyme A:cholesterol acyltransferase derived from rat adrenals. Details: concentration or dose not given beside the values. Conditions: concentration not given here. In short, it runs like this:
(§1)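 Rat adrenal 1000g supernatant (microsomal ACAT) in 0.2 M KH2PO4 pH 7.4 with BSA; test compound at final 5.2 µg/mL, preincubated 37 °C 10 min; [14C]oleoyl-CoA (0.4 µCi) added, 37 °C 30 min. Cholesteryl ester separated by TLC, scintillation counted; mean percent inhibition against compound-free control.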

Assay [3] concerns the target T2, Sterol O-acyltransferase 1 (Rattus norvegicus). As to the kind of experiment: Serum hypolipidemic activity in rats. Format: functional. In short, it runs like this:
(§2)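 Male CD-1 Sprague-Dawley rats, 140–150 g, fed 1% cholesterol/0.5% cholic acid diet with compound admixed at 0.01% (about 10 mg/kg/day) for 7 days. Serum and liver cholesterol measured by Technicon autoanalyzer methods; expressed as percent of control.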

Assay [4] has the same target. In words: In vitro percentage inhibition against Acyl coenzyme A:cholesterol acyltransferase derived from rat adrenals. More on the design: concentration or dose not given beside the values. Conditions: concentration not given here. The method, boiled down:
as §1

Assay [5] has the same target. In words: Liver hypolipidemic activity in rats. It is filed as functional. In short, it runs like this: as §2

The structures appear in SMILES notation.

A word on the IC50: it is the concentration that gives 50% inhibition. Broadly, the inhibition is the relative decrease from the control value, in per cent. With `CCCCN(CCCC)C(=O)Nc1cccc(C)c1`, the half-inhibitory concentration (IC50) in assay [1] is 4.76 µM. Moreover, in assay [2], the inhibition came out at 78%.
`CCCCc1ccc(NC(=O)N(Cc2ccccc2)Cc2ccccc2)cc1` gave an SS in assay [3] of 62%. Besides, the inhibition in assay [4] came to 91%. Also, the LS in assay [5] is 87%.
On to `Cc1c(Cl)cccc1NC(=O)N(CCC(C)(C)C)Cc1cccs1`, for which the SS in assay [3] is 62%. The compound further showed an IC50 in assay [1] of 6.77 µM. The same compound returned an LS in assay [5] of 64%.
Turning to `O=C(Nc1ccccc1C(F)(F)F)N(Cc1ccccc1)Cc1ccccc1`, the SS in assay [3] turned out to be 165%. Besides, in assay [4], the inhibition was 68%. In addition, in assay [5], the LS is 76%.
For `Cc1ccc(NC(=O)N(Cc2ccccc2)Cc2ccccc2)c(C)c1`, in that order: 52%, 90% and 31%.
On the same counts, the results for `O=C(NCc1ccccc1)Nc1ccccc1Cl` are 92%, 50% and 96%.
On to `CCOc1ccc(NC(=O)N(Cc2ccccc2)Cc2ccccc2)cc1`, for which, in assay [1], the midpoint of inhibition, the IC50, lay at 9.63 µM. For the same compound, in assay [2], the inhibition is 96%.
`CC(C)(C)CCN(Cc1cccs1)C(=O)Nc1c(Cl)cc(Cl)cc1Cl` returned an SS in assay [3] of 58%. Also, in assay [1], the IC50 was 0.977 µM. This compound showed an LS in assay [5] of 56%.
The compound `O=C(Nc1ccc(Oc2ccccc2)cc1)N(Cc1ccccc1)Cc1ccccc1` displayed an SS in assay [3] of 66%. This compound had an IC50 in assay [1] of 3.23 µM. Also, in assay [2], the inhibition was found to be 94%. In assay [5], the LS came out at 89%.
As for `COc1ccc(C)cc1NC(=O)N(Cc1ccccc1)Cc1ccccc1`, the SS in assay [3] worked out at 83%. Also, in assay [4], the inhibition worked out at 88%. Besides, the LS in assay [5] worked out at 44%.
On to `CCCCN(CCCC)C(=O)Nc1ccc(C)c(Cl)c1`, for which the SS in assay [3] worked out at 110%. In assay [1], this compound had an IC50 of 6.43 µM. In addition, the inhibition in assay [2] came out at 91%. For the same compound, the LS in assay [5] worked out at 98%.
For `CCCCN(Cc1ccc2c(c1)OCO2)C(=O)Nc1ccc(C)cc1C`, in that order: 64%, 5.67 µM, 88% and 46%.
With `CCCCN(CCCC)C(=O)Nc1ccc(Cl)c(C(F)(F)F)c1`, the IC50 in assay [1] is 10.5 µM. Also, in assay [2], the inhibition was found to be 87%.
Compound `Cc1cccc(NC(=O)N(Cc2ccccc2)Cc2ccccc2)c1C` gave an SS in assay [3] of 65%. Besides, the inhibition in assay [4] was 85%. In assay [5], this compound had an LS of 51%.
Compound `CCCCN(Cc1ccccc1)C(=O)Nc1ccc(C)cc1` returned an SS in assay [3] of 106%. The inhibition in assay [4] was 78%; in assay [2] it was 14%. Besides, the LS in assay [5] was found to be 107%.
In assay [3], `CCCCCCCCCCCCN(CCCCCCCCCCCC)C(=O)Nc1ccc(C)cc1C` had an SS of 86%. Also, the inhibition in assay [4] amounted to 26%. This compound also gave an LS in assay [5] of 120%.
In turn, `CCCCN(CCCC)C(=O)Nc1cc(C)ccc1C` showed an SS in assay [3] of 127%. For the same compound, in assay [4], the inhibition came to 96%. The LS in assay [5] was determined as 110%.
On the same counts, the results for `Cc1ccc(Cl)cc1NC(=O)N(Cc1ccccc1)Cc1ccccc1` are 97%, 71% and 66%.
Regarding `CCCCN(CCCC)C(=O)Nc1cccc(C(F)(F)F)c1`, the SS in assay [3] was determined as 100%. For the same compound, the inhibition in assay [4] came to 75%. In assay [5], this compound gave an LS of 91%.
`CCCCN(CCCC)C(=O)Nc1ccccc1` registered an SS in assay [3] of 121%. The inhibition in assay [2] is 64%. The compound further registered an LS in assay [5] of 100%.
`Cc1ccc(NC(=O)N(CCCCC2CCCCC2)CCCCC2CCCCC2)c(C)c1`: in assay [3], the SS came out at 80%. Moreover, the inhibition in assay [4] came to 86%. The compound also registered an LS in assay [5] of 106%.
As for `CCCCN(CCCC)C(=O)Nc1cc(Cl)cc(Cl)c1`, the SS in assay [3] is 76%. Moreover, it took 4.38 µM to reach half-maximal inhibition in assay [1] (IC50). Further, the inhibition in assay [2] is 79%. In assay [5], the LS amounted to 93%.
In turn, `Cc1ccc(NC(=O)N(CCC(C)CC(C)(C)C)CCC(C)CC(C)(C)C)c(C)c1` (configuration not stated) displayed an SS in assay [3] of 71%. The inhibition in assay [4] is 90%. Moreover, the LS in assay [5] came out at 70%.
For `O=C(Nc1ccc(Cl)cc1C(F)(F)F)N(Cc1ccccc1)Cc1ccccc1`, in that order: 66%, 82% and 57%.
Turning to `CCCCN(CCCC)C(=O)Nc1cccc(C(C)=O)c1`, the SS in assay [3] is 64%. Moreover, in assay [4], the inhibition came to 51%. For the same compound, the LS in assay [5] was 100%.
In turn, `Cc1ccc(NC(=O)Nc2ccc(C)cc2C)c(C)c1` yielded an SS in assay [3] of 100%. Also, in assay [4], the inhibition stood at 10%. Further, in assay [5], the LS amounted to 85%.
For `CCCCCCCCCCCCCCN(CCCCCCCCCCCCCC)C(=O)Nc1ccc(C)cc1C`, in that order: 107%, -7% and 121%.
On the same counts, the results for `Cc1ccc(NC(=O)N(Cc2ccccc2)Cc2ccccc2)cc1C` are 97%, 72% and 60%.
Consider `CCCCN(CC(c1ccc(Cl)cc1)c1ccc(Cl)cc1)C(=O)Nc1ccc(C)cc1C`, for which the SS in assay [3] is 110%. The inhibition in assay [4] stood at 81%. In assay [5], this compound gave an LS of 84%.
On the same counts, the results for `C#CCN(CC#C)C(=O)Nc1ccc(C)cc1C` are 73%, 33% and 93%.
For `CCCCCCCC/C=C/CCCCCCCCN(Cc1ccc(CCCC)cc1)C(=O)Nc1ccc(C)cc1C` (stereo in doubt; 161), in that order: 130%, 9% and 87%.
On the same counts, the results for `CCCCCCCCN(CCCCCCCC)C(=O)Nc1ccc(C)cc1C` are 47%, 89% and 22%.
Take `COc1cccc(NC(=O)NCc2ccccc2)c1`: in assay [3], the SS was determined as 110%. In assay [2], the inhibition worked out at 34%. This compound also returned an LS in assay [5] of 94%.
For `Cc1ccc(NC(=O)N(C2CCCC2)C2CCCC2)c(C)c1`, in that order: 98%, 90% and 113%.
Take `CCCCN(CCCC)C(=O)Nc1ccccc1C`: the SS in assay [3] was 81%. Moreover, the inhibition in assay [2] is 62%. Besides, in assay [5], the LS worked out at 111%.
For `CCCCN(Cc1ccccc1)C(=O)Nc1cccc(C(F)(F)F)c1`, in that order: 84%, 86% and 104%.
On the same counts, the results for `CCCCN(Cc1ccccc1)C(=O)Nc1c(C)cc(C)cc1C` are 63%, 76% and 37%.
In assay [3], `CCCCCCCCCCCCCCCCCCN(CCCCCCCCCCCCCCCCCC)C(=O)Nc1ccc(C)cc1C` had an SS of 106%. For the same compound, the inhibition in assay [4] is -6%. For the same compound, the LS in assay [5] came out at 123%.
The compound `CC(C)(C)CCN(Cc1cccs1)C(=O)Nc1ccc(F)cc1F` registered an SS in assay [3] of 66%. This compound also had an IC50 in assay [1] of 6.75 µM. Also, the LS in assay [5] was 73%.
In assay [3], `CCCCN(Cc1ccccc1)C(=O)Nc1cc(Cl)cc(Cl)c1` yielded an SS of 120%. Besides, the inhibition in assay [2] worked out at 91%. In addition, the LS in assay [5] was determined as 107%.
`O=C(Nc1cccc(Cl)c1)N(Cc1ccccc1)Cc1ccccc1` had a half-maximal inhibitory concentration (IC50) in assay [1] of 7.75 µM. In assay [2], the inhibition amounted to 94%.
In assay [3], `CCOC(=O)c1ccc(NC(=O)N(Cc2ccccc2)Cc2ccccc2)cc1` gave an SS of 120%. Moreover, the inhibition in assay [2] stood at 93%. In assay [5], the LS was found to be 83%.

Values taken from ChEMBL document CHEMBL1124354, “Potential antiatherosclerotic agents. 6. Hypocholesterolemic trisubstituted urea analogues” (J Med Chem, 1989).
